From ChEMBL document CHEMBL2157962, “A fluorous and click approach for screening potential PET probes: Evaluation of potential hypoxia biomarkers” (Bioorg Med Chem, 2012)

Assays:
MCF7 [1] = assay: Drug uptake in human MCF7 cells at 0.5 to 1.0 MBq/mL after 1 hr in hypoxic condition by gamma counting; type: ADME, cell-based; conditions: mcf7, 1 h
How it was run: (§1)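 MCF-7 cells in RPMI 1640 with 10% FBS were seeded at 100,000 cells/well and grown 24 h, then held 4 h normoxic (5% CO2) or hypoxic (5% CO2/95% N2 chamber, 37 °C). ¹⁸F-labeled tracer (0.5–1.0 MBq/mL in PBS) was added for 1 h at 37 °C. Cells were washed twice with PBS, lysed in 1 M NaOH, and gamma counted. Uptake is expressed as % of added activity; 6 replicates.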

MCF7 [2] = assay: Drug uptake in human MCF7 cells at 0.5 to 1.0 MBq/mL after 1 hr in normoxic condition by gamma counting; type: ADME, cell-based; conditions: mcf7, 1 h; how it was run: as §1
[3] = Drug metabolism of the compound assessed as reduction rate assessed per unit of enzyme in anoxic conditions in presence of bovine milk xanthine oxidase; type: physicochemical; conditions: cattle
How it was run: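 Xanthine oxidase in PBS (0.118 unit) added to 0.29 mM xanthine (reducing substrate) plus 0.12 mM nitroaromatic (oxidizing substrate) in 50 mM PBS pH 7.5 at 37 °C. Solutions argon-degassed 20 min; sealed cuvette. Rate taken from initial absorbance loss at λmax (>325 nm) or at the 249 nm isosbestic point, converted to nmol/min via extinction coefficients. Triplicate, mean ± SD.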

MCF7 [4] = assay: Drug uptake in human MCF7 cells at 30 MBq/umol after 1 hr in hypoxic condition by gamma counting; type: ADME, cell-based; conditions: mcf7, 1 h
How it was run: (§2)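 MCF-7 cells were grown in RPMI 1640 with 10% FBS and 1% P/S, seeded at 100,000 cells/well, and cultured 24 h at 37 °C in 5% CO2. They were then kept 4 h in a sealed chamber flushed with 5% CO2/95% N2 (10 L/min, 15 min). ¹⁸F-tracer (0.5–1.0 MBq/mL in PBS) was added for 1 h at 37 °C under hypoxia. Cells were PBS-washed twice, lysed in 1 M NaOH, and gamma-counted; uptake is % of added activity, n=6.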

MCF7 [5] = assay: Drug uptake in human MCF7 cells at 30 GBq/umol after 1 hr in hypoxic condition by gamma counting; type: ADME, cell-based; conditions: mcf7, 1 h; how it was run: as §2
MCF7 [6] = assay: Drug uptake in human MCF7 cells at 0.3 MBq/umol after 1 hr in hypoxic condition by gamma counting; type: ADME, cell-based; conditions: mcf7, 1 h; how it was run: as §2
[7] = 1-Octanol-phosphate buffer partition coefficient, log P of the compound at pH 7.4 after 30 mins by shake-flask method; type: physicochemical
How it was run: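 Shake-flask: about 0.01–0.1 mg/mL compound shaken in 1-octanol and 50 mM phosphate buffer (pH 7.4) for 30 min at room temperature. Equal amounts of each phase quantified by HPLC UV absorbance (C18, isocratic ethanol:water). Triplicate, mean ± SD.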

MCF7 [8] = assay: Drug uptake in human MCF7 cells at 0.5 to 1.0 MBq/mL after 1 hr measured 60 mins post wash out in hypoxic condition by gamma counting; type: ADME, cell-based; conditions: mcf7, 1 h
How it was run: (§3)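 MCF-7 cells were preconditioned 4 h normoxic or hypoxic (5% CO2/95% N2), then given ¹⁸F tracer (0.5–1.0 MBq/mL) for 1 h at 37 °C. Radioactive medium was replaced with fresh RPMI 1640 (10% FBS) for a further 1 h under the same oxygen condition. Cells were then PBS-washed, lysed in 1 M NaOH and gamma counted. Retained activity is given as % of added.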

MCF7 [9] = assay: Drug uptake in human MCF7 cells at 0.5 to 1.0 MBq/mL after 1 hr measured 60 mins post wash out in normoxic condition by gamma counting; type: ADME, cell-based; conditions: mcf7, 1 h; how it was run: as §3

Row | Drug uptake (MCF7 [1]) | Drug uptake (MCF7 [2]) | Drug metabolism [3] | logD at 0.5 h [7] | SMILES | also measured
1 | Active | Active |  |  | O=[N+]([O-])c1nccn1Cc1cn(CC[18F])nn1 | 
2 | Not Active |  |  |  | O=[N+]([O-])c1ccnn1Cc1cn(CC[18F])nn1 | 
3 |  |  | 36 nmol/min/U | -0.41 | O=[N+]([O-])c1nccn1Cc1cn(CCF)nn1 | 
4 |  |  | 20 nmol/min/U | 0.03 | O=[N+]([O-])c1ccnn1Cc1cn(CCF)nn1 | 
5 | Active | Active |  |  | O=[N+]([O-])c1ncccc1NCc1cn(CC[18F])nn1 | 

More lines, now with the values behind:

Row | SMILES | Drug uptake (MCF7 [1]) | Drug uptake (MCF7 [2]) | Drug metabolism [3] | logD at 0.5 h [7] | also measured
6 | O=[N+]([O-])c1nccn1CC(O)CF (stereo unspecified) [FLUOROMISONIDAZOLE] |  |  | 37 nmol/min/U |  | 
7 | O=[N+]([O-])c1nccn1CC(O)C[18F] (stereo unspecified) [[18F]FLUOROMISONIDAZOLE] |  |  |  |  | Drug uptake (MCF7 [4]): 3.2%; Drug uptake (MCF7 [5]): 3.9%; Drug uptake (MCF7 [6]): 1.1%
8 | O=[N+]([O-])c1cnc(NCc2cn(CCF)nn2)s1 |  |  | 277 nmol/min/U | 0.79 | 
9 | O=[N+]([O-])c1cnc(NCc2cn(CC[18F])nn2)s1 | Active | Active |  |  | Drug uptake (MCF7 [8]): Active; Drug uptake (MCF7 [9]): Active
10 | O=[N+]([O-])c1ncccc1NCc1cn(CCF)nn1 |  |  | 58 nmol/min/U | 0.04 | 
